Experimental data published in ChEMBL document CHEMBL5724801, “EUbOPEN Chemogenomics Library - Multiplex” (2024).
Several values for one entry are separate records, joined by “and”; a condition that tells them apart may be missing. Equal values may be shown once.

Tested on: U2OS
Test: Multiplex assay against U2OS
Format: toxicity, cell-based
Conditions: human
How it was run: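 At seeding, live cells were stained with Hoechst33342, BioTracker Green Microtubule Cytoskeleton Dye, MitoTracker Red and Annexin V Alexa Fluor 680. After compound addition they were imaged on a CQ1 microscope at 37°C and 5% CO2, and CellPathfinder machine-learning gating sorted them into Hoechst high-intensity objects or normal cells, with normal cells further split into healthy, pyknosed or fragmented nuclei and pyknosed cells into mitotic or apoptotic. Tubulin, mitochondrial-mass and membrane-permeability phenotypes are given as per cents of cells with healthy nuclei.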

[1] = 12 h, 1 µM, compound concentration 1 uM
[2] = 12 h, 10 µM, compound concentration 10 uM
[3] = 24 h, 1 µM, compound concentration 1 uM
[4] = 24 h, 10 µM, compound concentration 10 uM
[5] = 48 h, 1 µM, compound concentration 1 uM
[6] = 48 h, 10 µM, compound concentration 10 uM

## C[C@@H]1CC(=O)Nc2cccc(-c3ccc4c(c3)c(-c3cnn(C)c3)nn4C)c2N1
[1]
  Population Apoptotic (%): 92% and 88%
  Population Fragmented Nuclei (%): 20% and 16%
  Population Healthy Nuclei (%): 73% and 75%
  Population Hoechst High Intensity Objects (%): 1%
  Population Membrane Permeable-Phenotype (%): 7% and 5%
  Population Mitochondria Different-Phenotype (%): 4% and 2%
  Population Mitotic Cells (%): 7% and 11%
  Population Normal (%): 98%
  Population Pyknosed Nuclei (%): 6% and 7%
  Population Tubulin-Different-Phenotype (%): 6% and 2%
  Total Cell Count: 233 and 116
[2]
  Population Apoptotic (%): 86% and 33%
  Population Fragmented Nuclei (%): 29% and 21%
  Population Healthy Nuclei (%): 58% and 74%
  Population Hoechst High Intensity Objects (%): 2% and 1%
  Population Membrane Permeable-Phenotype (%): 11% and 7%
  Population Mitochondria Different-Phenotype (%): 11% and 7%
  Population Normal (%): 97% and 98%
  Population Pyknosed Nuclei (%): 12% and 4%
  Population Tubulin-Different-Phenotype (%): 8%
[3]
  Population Apoptotic (%): 95% and 100%
  Population Fragmented Nuclei (%): 20% and 22%
  Population Healthy Nuclei (%): 71% and 74%
  Population Hoechst High Intensity Objects (%): 2% and 1%
  Population Membrane Permeable-Phenotype (%): 5% and 1%
  Population Mitochondria Different-Phenotype (%): 2% and 1%
  Population Mitotic Cells (%): 4% and 0%
  Population Normal (%): 97% and 98%
  Population Pyknosed Nuclei (%): 7% and 4%
  Population Tubulin-Different-Phenotype (%): 2% and 0%
  Total Cell Count: 294 and 152
[4]
  Population Apoptotic (%): 90% and 83%
  Population Fragmented Nuclei (%): 24% and 15%
  Population Healthy Nuclei (%): 63% and 78%
  Population Hoechst High Intensity Objects (%): 4% and 1%
  Population Membrane Permeable-Phenotype (%): 7% and 6%
  Population Mitochondria Different-Phenotype (%): 6% and 1%
  Population Mitotic Cells (%): 10% and 16%
  Population Normal (%): 95% and 98%
  Population Pyknosed Nuclei (%): 11% and 6%
  Population Tubulin-Different-Phenotype (%): 3% and 4%
  Total Cell Count: 266 and 97
[5]
  Population Apoptotic (%): 100%
  Population Fragmented Nuclei (%): 19% and 13%
  Population Healthy Nuclei (%): 73% and 77%
  Population Hoechst High Intensity Objects (%): 1%
  Population Membrane Permeable-Phenotype (%): 4% and 2%
  Population Mitochondria Different-Phenotype (%): 2%
  Population Mitotic Cells (%): 0%
  Population Normal (%): 98%
  Population Pyknosed Nuclei (%): 6% and 8%
  Population Tubulin-Different-Phenotype (%): 3% and 2%
  Total Cell Count: 437 and 224
[6]
  Population Apoptotic (%): 100%
  Population Fragmented Nuclei (%): 28% and 23%
  Population Healthy Nuclei (%): 65% and 71%
  Population Hoechst High Intensity Objects (%): 3% and 4%
  Population Membrane Permeable-Phenotype (%): 8% and 3%
  Population Mitochondria Different-Phenotype (%): 3% and 0%
  Population Mitotic Cells (%): 0%
  Population Normal (%): 96% and 95%
  Population Pyknosed Nuclei (%): 5% and 4%
  Population Tubulin-Different-Phenotype (%): 5% and 3%
  Total Cell Count: 394 and 149

## CN(C)CCCc1cc(C(=O)Nc2ccc(-c3ccncc3)cc2)ccc1O.Cl.Cl
[1]
  Population Apoptotic (%): 89% and 100%
  Population Fragmented Nuclei (%): 29% and 10%
  Population Healthy Nuclei (%): 60% and 75%
  Population Hoechst High Intensity Objects (%): 2% and 0%
  Population Membrane Permeable-Phenotype (%): 6% and 2%
  Population Mitochondria Different-Phenotype (%): 0% and 1%
  Population Mitotic Cells (%): 10% and 0%
  Population Normal (%): 97% and 99%
  Population Pyknosed Nuclei (%): 9% and 13%
  Population Tubulin-Different-Phenotype (%): 3% and 0%
  Total Cell Count: 199 and 124
[2]
  Population Apoptotic (%): 77% and 42%
  Population Fragmented Nuclei (%): 28% and 24%
  Population Healthy Nuclei (%): 62% and 63%
  Population Hoechst High Intensity Objects (%): 4% and 1%
  Population Membrane Permeable-Phenotype (%): 7% and 4%
  Population Mitochondria Different-Phenotype (%): 1% and 8%
  Population Mitotic Cells (%): 22% and 57%
  Population Normal (%): 95% and 98%
  Population Pyknosed Nuclei (%): 9% and 12%
  Population Tubulin-Different-Phenotype (%): 2%
  Total Cell Count: 237 and 113
[3]
  Population Apoptotic (%): 100% and 94%
  Population Fragmented Nuclei (%): 28% and 11%
  Population Healthy Nuclei (%): 65% and 77%
  Population Hoechst High Intensity Objects (%): 2% and 4%
  Population Membrane Permeable-Phenotype (%): 5% and 7%
  Population Mitochondria Different-Phenotype (%): 2% and 5%
  Population Mitotic Cells (%): 0% and 5%
  Population Normal (%): 97% and 95%
  Population Pyknosed Nuclei (%): 6% and 11%
  Population Tubulin-Different-Phenotype (%): 3% and 5%
  Total Cell Count: 247 and 178
[4]
  Population Apoptotic (%): 72% and 66%
  Population Fragmented Nuclei (%): 28% and 21%
  Population Healthy Nuclei (%): 58% and 63%
  Population Hoechst High Intensity Objects (%): 4% and 0%
  Population Membrane Permeable-Phenotype (%): 6% and 4%
  Population Mitochondria Different-Phenotype (%): 3% and 8%
  Population Mitotic Cells (%): 27% and 33%
  Population Normal (%): 95% and 100%
  Population Pyknosed Nuclei (%): 13% and 15%
  Population Tubulin-Different-Phenotype (%): 1% and 2%
  Total Cell Count: 257 and 118
[5]
  Population Apoptotic (%): 88% and 93%
  Population Fragmented Nuclei (%): 25% and 15%
  Population Healthy Nuclei (%): 69% and 71%
  Population Hoechst High Intensity Objects (%): 3%
  Population Membrane Permeable-Phenotype (%): 5% and 7%
  Population Mitochondria Different-Phenotype (%): 3%
  Population Mitotic Cells (%): 11% and 6%
  Population Normal (%): 96%
  Population Pyknosed Nuclei (%): 5% and 13%
  Population Tubulin-Different-Phenotype (%): 3% and 4%
  Total Cell Count: 338 and 259
[6]
  Population Apoptotic (%): 74% and 68%
  Population Fragmented Nuclei (%): 25% and 20%
  Population Healthy Nuclei (%): 61% and 63%
  Population Hoechst High Intensity Objects (%): 5% and 4%
  Population Membrane Permeable-Phenotype (%): 5% and 13%
  Population Mitochondria Different-Phenotype (%): 3% and 8%
  Population Mitotic Cells (%): 25% and 32%
  Population Normal (%): 94% and 95%
  Population Pyknosed Nuclei (%): 12% and 16%
  Population Tubulin-Different-Phenotype (%): 5% and 9%
  Total Cell Count: 352 and 160
